Assay results published in ChEMBL document CHEMBL5705907 (BMC Rheumatol, 2018).
Activity calls are given as the source filed them. No cut-off for these calls is given here.

Experiments:
Rattus norvegicus [1] = test: Antiarthritic activity in adjuvant-induced arthritis Lewis rat model at 3 to 10 mg/kg, po administered for 10 days and measured on day 17 by microCT-scanning analysis; assay type: functional, organism-based; conditions: dose 3-10 mg/kg, time 17.0 day
Summary of the method: (§1)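 Lewis rats with adjuvant-induced arthritis were given vehicle or drug by oral gavage twice daily for 10 days (Day 7–Day 17 post immunization). On Day 17 they were exsanguinated by cardiac puncture under isoflurane. Left rear paws were μCT-scanned, and bone volume and density were determined in a 360 μm vertical section through the tarsal region. Groups were compared with vehicle by Dunnett's test.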

Rattus norvegicus [2] = test: Antiarthritic activity in adjuvant-induced arthritis Lewis rat model assessed as reduction in paw swelling at 5 to 10 mg/kg, po administered for 10 days and measured on day 17; assay type: functional; design: scale not given: the % may be the effect or the level left; conditions: dose 5-10 mg/kg, time 17 day
Summary of the method: (§2)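 In rats with adjuvant-induced arthritis, vehicle or drug was given by oral gavage BID for 10 days (Day 7–Day 17 after immunization). Paw swelling was measured by water-displacement plethysmography every other day up to Day 17. Treatment groups were compared with vehicle by Dunnett's multiple comparison test.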

Rattus norvegicus [3] = test: Antiarthritic activity in adjuvant-induced arthritis Lewis rat model assessed as bone destruction by measuring reduction in bone volume at 10 mg/kg, po administered for 10 days and measured on day 17 by microCT-scanning analysis; assay type: functional; design: scale not given: the % may be the effect or the level left; conditions: time 17 day
Summary of the method: (§3)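 Rats dosed by oral gavage twice daily (BID) with vehicle or drug for 10 days (Day 7–Day 17 post immunization). On Day 17, rats exsanguinated by cardiac puncture under isoflurane; left rear paw scanned by μCT. Bone volume and density determined in a 360 μm vertical section encompassing the tarsal region. Each group compared with vehicle by Dunnett's multiple comparison test.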

[4] = target: Cyclin-dependent kinase 11B (Homo sapiens, UniProt P21127); test: Inhibition of CDK11 (unknown origin) by TR-FRET assay
Sequence of Cyclin-dependent kinase 11B (P21127 whole entry): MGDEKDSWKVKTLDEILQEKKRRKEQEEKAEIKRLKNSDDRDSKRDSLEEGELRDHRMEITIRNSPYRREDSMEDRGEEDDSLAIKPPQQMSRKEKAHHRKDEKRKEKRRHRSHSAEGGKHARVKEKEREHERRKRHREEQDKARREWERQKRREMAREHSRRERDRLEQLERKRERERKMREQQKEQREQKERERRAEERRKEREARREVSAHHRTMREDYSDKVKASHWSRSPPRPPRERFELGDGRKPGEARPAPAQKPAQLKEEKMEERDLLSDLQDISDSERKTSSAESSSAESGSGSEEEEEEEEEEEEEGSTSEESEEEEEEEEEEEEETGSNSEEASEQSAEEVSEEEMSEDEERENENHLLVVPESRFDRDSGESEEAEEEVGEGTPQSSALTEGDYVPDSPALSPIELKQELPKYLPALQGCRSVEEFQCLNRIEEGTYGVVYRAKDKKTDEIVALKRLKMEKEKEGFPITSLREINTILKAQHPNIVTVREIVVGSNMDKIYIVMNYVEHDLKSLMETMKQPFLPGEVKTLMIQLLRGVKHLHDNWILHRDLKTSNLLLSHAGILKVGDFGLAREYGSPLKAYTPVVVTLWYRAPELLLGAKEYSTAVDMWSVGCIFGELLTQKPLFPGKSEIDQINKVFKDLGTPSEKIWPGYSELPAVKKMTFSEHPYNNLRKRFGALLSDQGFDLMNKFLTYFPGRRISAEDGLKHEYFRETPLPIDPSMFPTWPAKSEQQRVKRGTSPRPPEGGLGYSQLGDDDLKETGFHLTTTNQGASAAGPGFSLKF

Rattus norvegicus [5] = test: Antiarthritic activity in adjuvant-induced arthritis Lewis rat model assessed as improvement in synovial hypertrophy at 3 to 10 mg/kg, po administered for 10 days and measured on day 17 by microCT-scanning analysis; assay type: functional, organism-based; conditions: dose 3-10 mg/kg, time 17.0 day
Rattus norvegicus [6] = test: Antiarthritic activity in adjuvant-induced arthritis Lewis rat model assessed as improvement in bone erosion at 3 to 10 mg/kg, po administered for 10 days and measured on day 17 by microCT-scanning analysis; conditions: dose 3-10 mg/kg, time 17.0 day
Rattus norvegicus [7] = test: Antiarthritic activity in adjuvant-induced arthritis Lewis rat model assessed as reduction in paw swelling administered for 10 days and measured on day 17; assay type: functional, organism-based; conditions: time 17.0 day; summary of the method: as §2
Rattus norvegicus [8] = test: Antiarthritic activity in adjuvant-induced arthritis Lewis rat model assessed as improvement in bone erosion at 3 to 10 mg/kg, po administered for 10 days and measured on day 17 by microCT-scanning analysis; assay type: functional, organism-based; conditions: dose 3-10 mg/kg, time 17.0 day
Blood = test: Ex-vivo inhibition of JAK1 in human blood assessed as reduction in IL-6-induced STAT3 phosphorylation at 36 mg/kg, po measured after 12 hrs; assay type: functional, organism-based
Summary of the method: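 Blood was drawn into sodium heparin tubes at 0, 1, 6 and 12 h after an oral dose. It was stimulated with recombinant human IL-6 (400 ng/ml) for 10 min at 37°C and surface-stained for CD14/CD3 on ice. Samples were lysed/fixed, frozen at −70°C, permeabilized, and stained for pSTAT3 for flow cytometry. Percent inhibition used geometric means of induced minus baseline pSTAT relative to pre-dose.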

Rattus norvegicus [9] = test: Antiarthritic activity in adjuvant-induced arthritis Lewis rat model assessed as bone destruction by measuring reduction in bone volume at 3 mg/kg, po administered for 10 days and measured on day 17 by microCT-scanning analysis; assay type: functional; design: scale not given: the % may be the effect or the level left; conditions: time 17 day; summary of the method: as §1
Rattus norvegicus [10] = test: Antiarthritic activity in adjuvant-induced arthritis po dosed Lewis rat model assessed as bone destruction by measuring reduction in bone volume administered for 10 days and measured on day 17 by microCT-scanning analysis; assay type: functional, organism-based; conditions: dose 0.1-10 mg/kg, time 17.0 day; summary of the method: as §1
[11] = target: AMP-activated protein kinase, AMPK; test: Inhibition of AMPK (unknown origin) by TR-FRET assay; assay type: protein-complex assay, Homo sapiens
Rattus norvegicus [12] = test: Antiarthritic activity in adjuvant-induced arthritis Lewis rat model assessed as improvement in cartilage damage at 3 to 10 mg/kg, po administered for 10 days and measured on day 17 by microCT-scanning analysis; conditions: dose 3-10 mg/kg, time 17.0 day
Rattus norvegicus [13] = test: Antiarthritic activity in adjuvant-induced arthritis Lewis rat model assessed as improvement in synovial hypertrophy at 3 to 10 mg/kg, po administered for 10 days and measured on day 17 by microCT-scanning analysis; conditions: dose 3-10 mg/kg, time 17.0 day
Rattus norvegicus [14] = test: Antiarthritic activity in adjuvant-induced arthritis Lewis rat model assessed as improvement in cartilage damage at 3 to 10 mg/kg, po administered for 10 days and measured on day 17 by microCT-scanning analysis; assay type: functional, organism-based; conditions: dose 3-10 mg/kg, time 17.0 day
Rattus norvegicus [15] = test: Antiarthritic activity in adjuvant-induced arthritis Lewis rat model assessed as bone destruction by measuring reduction in bone volume at 0.1 mg/kg, po administered for 10 days and measured on day 17 by microCT-scanning analysis; assay type: functional; design: scale not given: the % may be the effect or the level left; conditions: time 17 day; summary of the method: as §1
Rattus norvegicus [16] = test: Antiarthritic activity in adjuvant-induced arthritis Lewis rat model assessed as bone destruction by measuring reduction in bone volume at 0.3 mg/kg, po administered for 10 days and measured on day 17 by microCT-scanning analysis; assay type: functional; design: scale not given: the % may be the effect or the level left; conditions: time 17 day; summary of the method: as §3
Rattus norvegicus [17] = test: Antiarthritic activity in adjuvant-induced arthritis Lewis rat model assessed as bone destruction by measuring reduction in bone volume at 1 mg/kg, po administered for 10 days and measured on day 17 by microCT-scanning analysis; assay type: functional; design: scale not given: the % may be the effect or the level left; conditions: time 17 day; summary of the method: as §3
[18] = Inhibition of ABL (unknown origin) by TR-FRET assay; design: species or system Homo sapiens

Compound | Activity (Rattus norvegicus [1]) | Activity (Rattus norvegicus [2]) | Activity (Rattus norvegicus [3]) | IC50 [4] | Activity (Rattus norvegicus [5]) | Activity (Rattus norvegicus [6]) | Activity (Rattus norvegicus [7]) | Activity (Rattus norvegicus [8]) | inhibition (Blood) | Activity (Rattus norvegicus [9]) | Activity (Rattus norvegicus [10]) | IC50 [11] | Activity (Rattus norvegicus [12]) | Activity (Rattus norvegicus [13]) | Activity (Rattus norvegicus [14]) | Activity (Rattus norvegicus [15]) | Activity (Rattus norvegicus [16]) | Activity (Rattus norvegicus [17]) | IC50 [18]
C[C@@H]1CCN(C(=O)CC#N)C[C@@H]1N(C)c1ncnc2[nH]ccc12 [TOFACITINIB] | Active | >60% | – | – | – | – | – | – | – | – | – | – | – | – | – | – | – | – | –
CC[C@@H]1CN(C(=O)NCC(F)(F)F)C[C@@H]1c1cnc2cnc3[nH]ccc3n12 [UPADACITINIB] | – | >60% | 89% | > 10 µM | Active | Active | Active | Active | Active | 96% | Dose-Dependent Effect | > 4.5 µM | Active | Active | Active | 26% | 16% | 63% | > 10 µM
